Source: ChEMBL document CHEMBL1126191, “New antiinflammatory agents. 2. 5-Phenyl-3H-imidazo[4,5-c][1,8]naphthyridin-4(5H)-ones: a new class of nonsteroidal antiinflammatory agents with potent activity like glucocorticoids” (J Med Chem, 1992)

Tests used:
Rattus norvegicus [1] = test: Antiinflammatory effect (oral administration), on zymosan-induced rat paw edema at 25 mg/kg; type: functional
How it was run: (§1)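 Oral dosing in 5% arabic gum suspension to male Wistar rats (~150 g, n=5) 1 h before subplantar injection of 1% zymosan in saline into the hind paw. Paw volume was read by plethysmograph before dosing and 4 h after zymosan.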

Rattus norvegicus [2] = test: Antiinflammatory effect (oral administration) on rat paw edema model (reversed passive Arthus reaction-induced paw edema) at 10 mg/kg; type: functional
How it was run: (§2)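 Reversed passive Arthus: male Wistar rats (~150 g, n=5) were dosed orally with compound in 5% arabic gum. Paw volume was measured by plethysmograph before dosing and 2 h after antigen. % inhibition was calculated vs controls, and ED50 came from log-dose linear regression.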

Mus musculus = test: Acute lethal toxicity (peroral administration), determined by observing the mortality for 7 days after the administration in mouse; type: organism-based; conditions: in vivo, po, 168 h
How it was run: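 Male dd mice of 20-25 g, three per group, given compound by mouth once. Mortality followed for 7 days, and the minimum lethal dose (MLD) was recorded in mg/kg po.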

Rattus norvegicus [3] = test: Antiinflammatory effect in rat paw edema model following 50 mg/kg p.o. administration.; type: functional; conditions: route oral
Rattus norvegicus [4] = test: Antiinflammatory effect (oral administration), on rat reversed passive Arthus reaction-induced paw edema at 5 mg/kg; type: functional; how it was run: as §2
Rattus norvegicus [5] = test: Antiinflammatory effect (oral administration) on rat paw edema model (zymosan-induced paw edema) at 50 mg/kg; type: functional; how it was run: as §1
Rattus norvegicus [6] = test: Antiinflammatory effect (oral administration) on rat paw edema model (carrageenan-induced paw edema) at 50 mg/kg; type: functional
Rattus norvegicus [7] = test: Antiinflammatory effect (oral administration) on rat paw edema model (reversed passive Arthus reaction-induced paw edema) at 5 mg/kg; type: functional; how it was run: as §2
Rattus norvegicus [8] = test: Dose of the compound (oral administration) showing antiinflammatory effect on rat paw edema model (carrageenan-induced paw edema, CPE); type: functional
Rattus norvegicus [9] = test: Dose of the compound (oral administration) showing antiinflammatory effect on rat paw edema model (reversed passive Arthus reaction-induced paw edema, RPAR); type: functional; how it was run: as §2
Rattus norvegicus [10] = test: Oral dose required for antiinflammatory effect on zymosan induced rat paw edema.; type: functional; how it was run: as §1
Rattus norvegicus [11] = test: Antiinflammatory effect of the compound(oral administration) on rat paw edema model(carrageenan-induced paw edema) at 50 mg/kg; type: functional

Row | Compound | inhibition in vivo at 25 mg/kg (Rattus norvegicus [1]) [%] | inhibition in vivo at 10 mg/kg (Rattus norvegicus [2]) [%] | MLD (Mus musculus) [mg/kg] | inhibition in vivo at 50 mg/kg (Rattus norvegicus [3]) [%] | inhibition in vivo at 5 mg/kg (Rattus norvegicus [4]) [%] | inhibition in vivo at 50 mg/kg (Rattus norvegicus [5]) [%] | inhibition in vivo at 50 mg/kg (Rattus norvegicus [6]) [%] | inhibition in vivo at 5 mg/kg (Rattus norvegicus [7]) [%] | ED40 (Rattus norvegicus [8]) [mg/kg] | ED50 (Rattus norvegicus [9]) [mg/kg] | ED40 (Rattus norvegicus [10]) [mg/kg] | inhibition in vivo at 50 mg/kg (Rattus norvegicus [11]) [%]
1 | O=c1c2c(ncn2CCc2ccccc2)c2cccnc2n1-c1ccccc1 | 25.7 | 5.6 | > 300 | 2.2 |  |  |  |  |  |  |  | 
2 | O=c1c2c(ncn2Cc2ccccc2Cl)c2cccnc2n1-c1ccccc1 | 27.3 |  |  | 14.9 | 20.8 |  |  |  |  |  |  | 
3 | CCN(CC)CCCn1cnc2c3cccnc3n(-c3ccccc3)c(=O)c21 | 17.4 |  |  | 7.2 | 11.1 |  |  |  |  |  |  | 
4 | O=c1c2c(nc(-c3ccccc3)n2Cc2ccccc2)c2cccnc2n1-c1ccccc1 |  |  |  |  |  | -4 | 0 | 1.2 |  |  |  | 
5 | O=c1c2c(ncn2Cc2ccccc2)c2cccnc2n1-c1ccccc1 | 68.3 |  | > 300 |  | 79.7 |  |  |  | 5.3 | 0.47 | 0.37 | 63
6 | O=c1c2c(ncn2CCCN2CCOCC2)c2cccnc2n1-c1ccccc1 | 22.4 |  |  |  | -3.5 |  |  |  |  |  |  | 9.7
7 | CCn1cnc2c3cccnc3n(-c3ccccc3)c(=O)c21 | 77.5 | 86.9 | 100 |  |  |  |  |  | 13.9 | 1.9 | 1.6 | 58.2
8 | Cn1cnc2c3cccnc3n(-c3ccccc3)c(=O)c21 |  |  | 100 |  | 45 |  |  |  |  |  |  | 40
9 | O=c1c2c(ncn2Cc2ccc(Cl)cc2)c2cccnc2n1-c1ccccc1 | 42.8 |  | > 300 | 21.3 | 15.1 |  |  |  |  |  | 20.3 | 
10 | CC(C)n1cnc2c3cccnc3n(-c3ccccc3)c(=O)c21 | 62.4 |  | 200 | 43.1 | 13.3 |  |  |  |  |  | 12.7 | 
11 | O=c1c2ncn(Cc3ccccc3)c2c2cccnc2n1-c1ccccc1 | 4.7 |  | > 300 |  | 1.5 |  |  |  |  |  |  | 
12 | CC(c1ccccc1)n1cnc2c3cccnc3n(-c3ccccc3)c(=O)c21 (stereo not drawn) | 1.6 |  | > 300 | 3.5 | 14.9 |  |  |  |  |  |  | 
13 | CC(C)Cn1cnc2c3cccnc3n(-c3ccccc3)c(=O)c21 | 69.7 |  | 300 |  | 61.8 |  |  |  | 9.1 | 0.97 | 0.19 | 57.4
14 | O=c1c2c(ncn2CCCO)c2cccnc2n1-c1ccccc1 | 58.1 |  | > 300 |  | 41.3 |  |  |  | 33.5 | 3.7 | 4.8 | 42.6
15 | CC(=O)OCCn1cnc2c3cccnc3n(-c3ccccc3)c(=O)c21 | 41.6 | 11.8 | > 300 |  |  |  |  |  | 40.3 |  | 19.4 | 42.2
16 | O=C(O)Cn1cnc2c3cccnc3n(-c3ccccc3)c(=O)c21 | 5.1 |  |  | 10.8 | 3.3 |  |  |  |  |  |  | 
17 | CCCCCCn1cnc2c3cccnc3n(-c3ccccc3)c(=O)c21 | 33.5 |  | > 300 |  | 51.1 |  |  |  |  | 4.9 |  | 35.2
18 | CC(C)n1cnc2c(=O)n(-c3ccccc3)c3ncccc3c21 |  |  | > 300 |  | 32 |  |  |  |  |  |  | 
19 | C=CCn1cnc2c3cccnc3n(-c3ccccc3)c(=O)c21 | 67.3 |  | > 300 |  | 22.7 |  |  |  | 21.9 |  | 2.7 | 67.8
20 | Oc1c2ncnc-2c2cccnc2n1-c1ccccc1 |  |  | > 300 |  | 15.4 |  |  |  |  |  |  | 
